Experimental data from different studies.
Protocols differ between the studies behind these lines. pIC50: −log10 of the molar value.
Cell line: PC-9
Observed: cell growth or viability
Time: 72 h

Structure (SMILES) | method | tested at | endpoint | result
COc1ccc(N(Cc2nc(-c3ccc(F)cc3)cs2)C(=O)CCCCCC(=O)NO)cc1 | MTT |  | pIC50 | 6.14
O=C(Nc1ccc(Cl)cc1)Nc1nc2cc(-c3ccc4ncn(CCN5CCOCC5)c(=O)c4c3)ccc2s1 | MTT |  | pIC50 | < 4.70
COc1ccc(NC(=O)Nc2cccc(-c3cn(Cc4ccc(Cl)cc4)nn3)c2)cc1 | CCK-8 | 50 µM | viability | 89.5%
O=C(Nc1cccc(-c2cn(Cc3ccc(Br)cc3)nn2)c1)Nc1ccccc1Br | CCK-8 | 50 µM | viability | 92.6%
COc1ccc(NC(=O)NCc2cn(Cc3ccc(Cl)cc3)nn2)cc1 | CCK-8 | 20 µM | viability | 96.2%
COc1ccc(N(Cc2csc(-c3ccc(Br)cc3)n2)C(=O)CCCCCC(=O)NO)cc1 | MTT |  | pIC50 | 5.73
CCCCNC(=O)Nc1nc2cc(-c3ccc4ncn(Cc5ccccc5)c(=O)c4c3)ccc2s1 | MTT |  | pIC50 | < 4.70
O=C(Nc1ccc(Cl)cc1)Nc1ccc(-c2cn(Cc3ccc(Br)cc3)nn2)cc1 | CCK-8 | 20 µM | viability | 71.5%
COc1ccc(NC(=O)NCc2cn(Cc3ccccc3C)nn2)cc1 | CCK-8 | 20 µM | viability | 94.4%
O=C(Nc1ccc(Cl)cc1)Nc1ccc(-c2cn(Cc3ccc(Cl)cc3)nn2)cc1 | CCK-8 | 50 µM | viability | 81.3%
COc1ccc(NC(=O)Nc2nc3cc(-c4ccc5ncn(CCN6CCOCC6)c(=O)c5c4)ccc3s2)cc1 | MTT |  | pIC50 | < 4.70
COc1ccc(NC(=O)Nc2ccc(-c3cn(Cc4ccc(C)cc4)nn3)cc2)cc1 | CCK-8 | 20 µM | viability | 87.1%
O=C(Nc1nc2cc(-c3ccc4ncn(Cc5ccccc5)c(=O)c4c3)ccc2s1)c1ccccc1 | MTT |  | pIC50 | < 4.70
COc1ccc(NC(=O)Nc2ccc(-c3cn(Cc4ccc(Br)cc4)nn3)cc2)cc1 | CCK-8 | 50 µM | viability | 96.4%
O=C(NCc1cn(Cc2ccc(Cl)cc2)nn1)Nc1ccc(Cl)cc1 | CCK-8 | 20 µM | viability | 83.2%
O=C(Nc1ccc(F)cc1)Nc1nc2cc(-c3ccc4ncn(CC(=O)N5CCOCC5)c(=O)c4c3)ccc2s1 | MTT |  | pIC50 | < 4.70
O=C(NCc1cn(Cc2ccc(Cl)cc2)nn1)Nc1ccccc1Br | CCK-8 | 20 µM | viability | 94.5%
Cc1ccccc1Cn1cc(-c2cccc(NC(=O)Nc3ccc(F)cc3)c2)nn1 | CCK-8 | 20 µM | viability | 88.9%
CCCn1cnc2ccc(-c3ccc4sc(NC(=O)Nc5ccc(F)cc5)nc4c3)cc2c1=O | MTT |  | pIC50 | 5.82
O=C(Nc1cccc(-c2cn(Cc3ccc(Cl)cc3)nn2)c1)Nc1ccccc1Br | CCK-8 | 50 µM | viability | 107%
